ERAP1 HTS inh: blocks human ERAP1 aminopeptidase activity | AID 652197 | hit rate 0.15% among 340,000 | inhibition, % at 10.7 µM | recombinant ERAP1, Leu-AMC fluorescence, 60 min;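 active means mean replicate inhibition of at least 30%, or all replicates individually reaching that 30% level; inactive means mean below 30% and not every replicate reaching it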
FGF22 binding: shifts melting point of recombinant human FGF22. Q9HCT0. activity (Tm shift, normalised), % at 9.99 µM. hit rate 1.5% among 340,000. recombinant FGF22 thermal shift, SYPRO orange fluorescence; percent of sucrose octasulfate shift, DMSO zero;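 active means mean Tm shift, scaled 0 neutral to 100 positive control, at about 1.3% or above, every replicate too, limit read from the data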
Target sequence (Q9HCT0 whole entry, looked up): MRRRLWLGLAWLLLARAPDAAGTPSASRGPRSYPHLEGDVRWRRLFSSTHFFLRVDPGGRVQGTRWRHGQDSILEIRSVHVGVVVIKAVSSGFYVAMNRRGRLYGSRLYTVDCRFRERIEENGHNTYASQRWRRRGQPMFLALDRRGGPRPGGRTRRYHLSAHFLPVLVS
FN deposit inh: fibronectin deposition inhibition; AH1F fibroblasts, Alexa488-fibronectin deposition fluorescence, overnight; inhibition, % at 12.6 µM; hit rate 0.086% among 350,000; AID 743247;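 active means mean inhibition across replicates of 30% or more, regardless of how many single replicates reach that level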
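Schedule: 1 h cell adhesion before compound, then overnight fibronectin incubation; test system: AH1F fibroblast monolayer depositing Alexa488-labelled fibronectin into matrix; quantity: 10000 AH1F cells per well; probe or stimulus: fluorescent fibronectin at 24 nM final; signal: fluorescence, ex 485 nm, em 525 nm; evaluation: percent inhibition as loss of matrix-bound fibronectin fluorescence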
PGC1a acetyl inh: modulators of PGC1a acetylation; U2OS PGC1a acetylation, AlphaScreen anti-acetyl-lysine; with virally co-expressed GCN5 acetyltransferase; inhibition, % at 15.6 µM; hit rate 0.17% among 350,000; AID 651687;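 active means every replicate shows inhibition of at least 40%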
SIRT5 block: sirtuin-5 (human) deacylase inhibition; AID 652115; inhibition, % at 15 µM; hit rate 1.1% among 330,000; Q9NXA8; Purified SirT5, succinyl-peptide AMC, trypsin-coupled fluorescence; in the data active means inhibition above about 15%
A number is an active result; - = inactive; . = no result given; ! = not confirmed by another sample. In the library only some 2.2% were active in any assay of this set; here they are far more common.

SMILES | ERAP1 HTS inh | FGF22 binding | FN deposit inh | PGC1a acetyl inh | SIRT5 block
Cc1cc(/C=N/NC(=O)C(O)(c2ccccc2)c2ccccc2)c(C)n1-c1cccc(C(=O)O)c1 | - | - | - | - | -
CCOc1ccccc1CNC(c1ccccc1)c1ccccc1 | - | - | - | . | -
CCCC(=O)Nc1ccc2c(c1)OC[C@@H](C)N(Cc1ccccc1)C[C@@H](C)[C@H](OC)CN(C)C2=O | - | - | - | - | -
COc1ccccc1NC(=O)Nc1ccc2c(c1)C(=O)N(C)C[C@@H](OC)[C@@H](C)CN[C@H](C)CO2 | . | . | . | - | -
O=C(CSc1ncn[nH]1)NN(c1ccccc1)c1ccccc1 | - | 44 | - | . | -
NS(=O)(=O)c1ccc(CCNC(=O)c2cccc(S(=O)(=O)N3CCCC3)c2)cc1 | - | - | - | . | -
O=C(c1ccc(NS(=O)(=O)c2ccc(F)cc2)cc1)N1CCCCCC1 | - | - | - | . | 16.7
CN(c1ccccc1)S(=O)(=O)c1cccc(NC(=O)CSc2nccc(=O)[nH]2)c1 | - | 43 | - | . | .
CC(C)C(NC(=O)c1ccco1)C(=O)OCC(=O)Nc1ccc(C(N)=O)cc1 (stereo not given) | - | 43 | . | - | -
C[C@@H]1CN([C@@H](C)CO)S(=O)(=O)c2ccc(C3=CCCCC3)cc2O[C@H]1CN(C)Cc1ccccc1 | . | . | - | - | .
O=C(Cn1cnc(S(=O)(=O)N2CCCC2)c1)Nc1cccc(Br)c1 | - | - | - | - | 19
C[C@H]1CN([C@@H](C)CO)C(=O)c2cc(NS(C)(=O)=O)ccc2O[C@@H]1CN(C)CC1CCCCC1 | - | - | - | - | -
Cc1nccc(-c2cccc(NC(=O)Nc3ccc(Cl)cc3)c2)n1 | - | 1.8 | - | . | -
CCOc1ccc(C(=O)CSCCC(=O)O)cc1 | - | - | - | - | 112
COc1ccc(/C=N/NC(=O)c2ccc(COc3cccc4cccnc34)cc2)cc1O | - | - | - | - | -
CO[C@@H]1CN(C)C(=O)c2cc(NC(C)=O)ccc2OC[C@H](C)N(Cc2ccccc2F)C[C@H]1C | - | - | - | - | -
C[C@H](CO)N1C[C@H](C)[C@@H](CN(C)Cc2ccc(C(F)(F)F)cc2)OCCCC[C@H](C)Oc2ccc(NS(=O)(=O)c3ccc(F)cc3)cc2C1=O | - | . | - | - | 20.3
CC1C=NC(S(=O)(=O)N2CC[C@H]3[C@@H](CO)N(C)c4ccc(-c5ccccc5F)cc4[C@H]32)=N1 (stereo not given in full) | - | - | - | - | -
Cc1cccc(C(C)C)c1NC(=O)COC(=O)Cc1ccsc1 | - | - | - | . | -
S=C(Nc1ccc(Cl)cc1)N1CCN(Cc2ccccc2)CC1 | - | - | . | - | -
Cc1cccc(/C(N)=N/OC(=O)COc2ccc(Cl)cc2)c1 | - | - | . | . | 35
O=C(C[C@H]1CC[C@@H](NC(=O)C2CC2)[C@H](CO)O1)NCc1ccccc1Cl | - | - | - | - | -
CCCOc1ccc(C(O)C(CN2CCOCC2)c2ccccc2)cc1 (stereo not given) | - | . | . | . | -
CCOC(=O)NC(C)N1C(=O)C2C3C=CC(C3)C2C1=O (stereo not given) | - | 44 | - | . | -
O=C(Cn1nnc2c(cnn2-c2ccc(F)cc2)c1=O)Nc1ccccc1C(F)(F)F | - | 43 | - | . | -

High-throughput results from PubChem BioAssay.
